Laboratory results published in ChEMBL document CHEMBL1128460, “Design, synthesis, and structure-activity relationships of a new series of alpha-adrenergic agonists: spiro[(1,3-diazacyclopent-1-ene)-5,2'-(1',2',3',4'- tetrahydronaphthalene)]” (J Med Chem, 1995).

Legend:
[1] = species: Canis familiaris; experiment: Effective concentration for the agonist in the isolated blood vessel using in vitro femoral artery; type: functional; conditions: Canis lupus familiaris
Summary of the method: (§1)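 Vessel segments from mongrel dogs (15–25 kg) anesthetized with pentobarbital (30 mg/kg iv), mounted for isometric tension in physiological saline. Equilibrated 90 min with bath changes every 30 min, rauwolscine (10^-7 M) present throughout. Primed with KCl (100 mM), then phenylephrine (1 µM). Agonist concentration–response curves run at half-log steps, giving EC50 (µM) and Emax as % of phenylephrine maximum; mean ±SD.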

[2] = species: Canis familiaris; experiment: Effective concentration for the agonist in the isolated blood vessel using in vitro saphenous vein; type: functional; conditions: Canis lupus familiaris; summary of the method: as §1
[3] = species: Canis familiaris; experiment: Maximal contractile response obtained with the agonist (expressed as a percentage of the maximal contraction to phenylephrine in the dog saphenous vein); type: functional, Canis lupus familiaris; summary of the method: as §1
[4] = species: Canis familiaris; experiment: Maximal contractile response obtained with the agonist (expressed as a percentage of the maximal contraction to phenylephrine in the dog femoral artery); type: functional, Canis lupus familiaris; summary of the method: as §1
[5] = biological target: T1, Adrenergic receptor alpha (Rattus norvegicus) (UniProt P15823+P23944+P43140+P22086+P19328+P22909); experiment: Alpha adrenergic activity was evaluated as maximal pressure response caused by agonist, expressed in mmHg (the maximum obtained with phenylephrine is 150 mmHg).; type: functional
[6] = biological target: T2, Alpha-2A adrenergic receptor (Homo sapiens, UniProt P08913); experiment: Binding affinity towards Alpha-2A adrenergic receptor in human platelets using [3H]RX-821002 as radioligand
T2 sequence (P08913 whole entry): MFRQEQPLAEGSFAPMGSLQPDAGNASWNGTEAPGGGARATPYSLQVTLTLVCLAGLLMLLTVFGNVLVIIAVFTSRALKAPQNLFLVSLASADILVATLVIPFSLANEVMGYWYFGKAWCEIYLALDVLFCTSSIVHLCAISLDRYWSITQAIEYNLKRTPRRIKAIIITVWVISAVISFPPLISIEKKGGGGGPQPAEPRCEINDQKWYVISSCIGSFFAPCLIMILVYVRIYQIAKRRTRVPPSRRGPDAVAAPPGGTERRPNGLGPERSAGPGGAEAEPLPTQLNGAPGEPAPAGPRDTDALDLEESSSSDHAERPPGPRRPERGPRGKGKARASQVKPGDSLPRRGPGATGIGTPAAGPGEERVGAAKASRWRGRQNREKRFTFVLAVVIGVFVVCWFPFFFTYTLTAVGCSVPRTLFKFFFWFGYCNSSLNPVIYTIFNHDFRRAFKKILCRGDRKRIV
Summary of the method: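 Human platelet membranes with [3H]RX821002 (1.5 nM), nonspecific binding with phentolamine (10 µM). Displacement at nine concentrations spanning 3 orders of magnitude, IC50 by log-probit analysis, converted to Ki using Scatchard Kd. ≥3 independent duplicate experiments.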

[7] = biological target: T3, Alpha-2B adrenergic receptor (Rattus norvegicus, UniProt P19328); experiment: Binding affinity towards Alpha-2B adrenergic receptor in neonatal rat lung using [3H]-RX-821002 as radioligand
T3 sequence (P19328 whole entry): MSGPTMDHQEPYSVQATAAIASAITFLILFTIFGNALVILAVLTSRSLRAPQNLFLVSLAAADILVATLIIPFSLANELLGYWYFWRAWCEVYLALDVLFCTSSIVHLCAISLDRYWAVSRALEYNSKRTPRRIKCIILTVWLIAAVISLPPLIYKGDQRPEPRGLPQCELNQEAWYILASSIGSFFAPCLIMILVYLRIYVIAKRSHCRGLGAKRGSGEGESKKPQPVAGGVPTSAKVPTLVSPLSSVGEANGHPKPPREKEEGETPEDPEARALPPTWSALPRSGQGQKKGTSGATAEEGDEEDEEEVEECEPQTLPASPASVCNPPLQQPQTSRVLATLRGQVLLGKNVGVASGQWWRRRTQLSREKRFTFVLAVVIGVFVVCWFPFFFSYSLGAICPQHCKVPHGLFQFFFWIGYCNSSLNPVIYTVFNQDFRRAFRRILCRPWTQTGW
Summary of the method: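 Neonatal rat lung membranes with [3H]RX821002 (0.5 nM), nonspecific binding with phentolamine (10 µM). Nine concentrations over 3 log units, IC50 by log-probit, Ki by Cheng–Prusoff with Scatchard-derived Kd. ≥3 independent experiments in duplicate.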

[8] = biological target: T4, Adrenergic receptor alpha-1 (Rattus norvegicus, UniProt P15823+P23944+P43140); experiment: Displacement of [3H]prazosin from rat cortex Alpha-1 adrenergic receptor
T4 sequence (P15823 whole entry): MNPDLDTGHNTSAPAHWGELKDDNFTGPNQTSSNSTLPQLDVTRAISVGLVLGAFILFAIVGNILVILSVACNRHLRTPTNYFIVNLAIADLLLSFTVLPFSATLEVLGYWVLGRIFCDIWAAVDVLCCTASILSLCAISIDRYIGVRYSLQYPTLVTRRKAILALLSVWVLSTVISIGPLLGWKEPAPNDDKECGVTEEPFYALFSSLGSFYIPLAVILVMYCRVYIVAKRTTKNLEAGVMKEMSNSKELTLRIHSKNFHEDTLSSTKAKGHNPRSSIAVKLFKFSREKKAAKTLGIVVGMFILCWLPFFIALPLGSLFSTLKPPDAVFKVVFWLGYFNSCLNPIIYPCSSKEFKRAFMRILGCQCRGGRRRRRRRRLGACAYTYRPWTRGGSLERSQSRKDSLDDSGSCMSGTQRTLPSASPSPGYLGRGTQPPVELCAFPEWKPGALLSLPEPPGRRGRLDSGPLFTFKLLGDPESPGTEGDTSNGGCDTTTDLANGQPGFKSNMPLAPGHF
T4 sequence (P23944 whole entry): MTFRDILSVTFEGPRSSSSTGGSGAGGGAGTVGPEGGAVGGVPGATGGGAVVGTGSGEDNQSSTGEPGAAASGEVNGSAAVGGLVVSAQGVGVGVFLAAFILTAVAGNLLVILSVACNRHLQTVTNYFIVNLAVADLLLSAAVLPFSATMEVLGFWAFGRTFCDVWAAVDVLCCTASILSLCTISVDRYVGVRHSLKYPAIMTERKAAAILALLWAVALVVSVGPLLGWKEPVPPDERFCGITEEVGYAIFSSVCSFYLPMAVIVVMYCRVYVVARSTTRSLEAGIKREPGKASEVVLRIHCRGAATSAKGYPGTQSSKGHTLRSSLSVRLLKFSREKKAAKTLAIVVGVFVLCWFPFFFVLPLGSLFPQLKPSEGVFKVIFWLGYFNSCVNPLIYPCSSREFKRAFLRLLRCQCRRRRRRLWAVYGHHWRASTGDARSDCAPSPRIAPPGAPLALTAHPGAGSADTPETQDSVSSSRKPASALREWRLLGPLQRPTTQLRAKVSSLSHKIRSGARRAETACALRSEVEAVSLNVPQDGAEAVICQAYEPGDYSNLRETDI
T4 sequence (P43140 whole entry): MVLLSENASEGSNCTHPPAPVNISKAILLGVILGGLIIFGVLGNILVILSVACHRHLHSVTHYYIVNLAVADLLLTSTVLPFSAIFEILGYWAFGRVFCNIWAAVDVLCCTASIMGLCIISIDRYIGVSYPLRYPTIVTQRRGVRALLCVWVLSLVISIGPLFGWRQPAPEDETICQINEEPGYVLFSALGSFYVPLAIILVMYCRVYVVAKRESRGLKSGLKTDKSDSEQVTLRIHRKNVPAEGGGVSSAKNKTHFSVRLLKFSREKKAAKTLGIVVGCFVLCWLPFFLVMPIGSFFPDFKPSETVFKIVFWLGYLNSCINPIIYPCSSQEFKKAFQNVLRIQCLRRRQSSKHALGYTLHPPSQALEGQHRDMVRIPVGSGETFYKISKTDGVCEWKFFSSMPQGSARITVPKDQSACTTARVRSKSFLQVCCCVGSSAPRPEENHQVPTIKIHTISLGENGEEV
Summary of the method: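 Rat cortex membranes labelled with [3H]prazosin (0.3 nM), nonspecific binding with prazosin (10 µM). Nine drug concentrations spanning 3 log units, IC50 by log-probit analysis. Ki by Cheng–Prusoff using Kd from Scatchard saturation. At least three independent experiments in duplicate.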

[9] = Ratio of C20 obtained in the absence or presence of [C20 (1 mg of yohimbine.) / C20 (control)]; type: functional
Summary of the method: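 Pithed rat arterial pressure assay with tertatolol (100 mg/kg) pretreatment, then yohimbine (1 mg/kg) 10 min later. Cumulative iv agonist doses given at 20 s intervals after a further 10 min, C20 (+20 mmHg dose) obtained. Ratio expressed as C20(yohimbine)/C20(control); 3–6 determinations.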

[10] = biological target: T1, Adrenergic receptor alpha (Rattus norvegicus); experiment: Alpha adrenergic activity was evaluated as concentration (iv) which increases the arterial pressure by 20 mmHg in the pithed rat; type: functional, organism-based; conditions: Artery
[11] = Ratio of C20 obtained in the absence or presence of [C20 ( 0.1 mg of prazosin ) / C20 (control)]; type: functional
Summary of the method: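 Pithed rats pretreated with tertatolol (100 mg/kg), then 10 min later with prazosin (100 µg/kg). Cumulative iv agonist doses given another 10 min later at 20 s intervals. Arterial pressure recorded, C20 (dose giving +20 mmHg) determined. Ratio calculated as C20(prazosin)/C20(control); 3–6 determinations.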

[12] = Ratio of C20 (pithed rat) to that of EC50 (saphenous vein); type: functional

Row | EC50 [1] | EC50 [2] | Max [5] | Ki [6] | Ki [7] | Ki [8] | C20 [10] | Structure (SMILES) | Emax [3] | Emax [4] | Ratio [9] | Ratio [11] | Ratio [12]
1 | – | 11000 nM | 108 mmHg | – | – | – | 7.8 µg/kg | Fc1ccc2c(c1)CC1(CC2)CN=CN1 (stereo not given) | 67 | 8 | 7.7 | 5 | 0.71
2 | 360 nM | 14 nM | 140 mmHg | 1.6 nM | 20 nM | 800 nM | 0.2 µg/kg | NC1=NC2(CCc3cccc(Cl)c3C2)CO1 (stereo not given) | 117 | 68 | 3 | 2 | –
3 | 800 nM | 2900 nM | 91 mmHg | – | – | – | 20 µg/kg | Cc1cc(C)c2c(c1)CC1(CC2)CN=CN1 (stereo not given) | 66 | 5 | 2.8 | 2.9 | 25
4 | – | 2700 nM | 72 mmHg | – | – | – | 37 µg/kg | Cc1cc2c(cc1C)CC1(CC2)CN=CN1 (stereo not given) | 64 | 0 | 2.5 | 0.5 | 14
5 | – | – | – | 87 nM | 1200 nM | – | – | COc1ccc2c(c1)CCC1(CNC=N1)C2 (stereo not given) | – | – | – | – | –
6 | 290 nM | 180 nM | 136 mmHg | – | – | 600 nM | 0.003 µg/kg | COc1ccc(SC)c2c1CC1(CC2)CN=CN1 (stereo not given) | 98 | 96 | 45 | 75 | –
7 | – | 7100 nM | 106 mmHg | – | – | 16000 nM | 1.5 µg/kg | COc1ccc2c(c1)CC1(CC2)CN=CN1 (stereo not given) | 49 | 0 | 6.9 | 3.9 | 0.21
8 | – | 6000 nM | 120 mmHg | – | – | – | 6.3 µg/kg | Clc1ccc2c(c1)CCC1(CN=CN1)C2 (stereo not given) | – | 0 | – | 2.8 | 1.05
9 | – | 4300 nM | 66 mmHg | – | – | – | 245 µg/kg | CC(C)c1ccc2c(c1)CC1(CC2)CN=CN1 (stereo not given) | 53 | 0 | 2.9 | 2.9 | 57
10 | – | 8800 nM | 105 mmHg | – | – | 29400 nM | 42 µg/kg | COc1ccc2c(c1)CCC1(CN=CN1)C2 (stereo not given) | 60 | 3 | 1.5 | 2.6 | 4.77
11 | 7200 nM | 500 nM | 139 mmHg | – | – | 16000 nM | 0.64 µg/kg | COc1cccc2c1CC1(CC2)CN=CN1 (stereo not given) | 100 | 97 | 4.6 | 2 | –
12 | 21000 nM | 2000 nM | 91 mmHg | 3 nM | 95 nM | 700 nM | 19 µg/kg | Clc1cc(Cl)c2c(c1)CC1(CC2)CN=CN1 (stereo not given) | 45 | 10 | 3.1 | 9.5 | –
13 | – | – | – | 18 nM | 193 nM | – | – | COc1ccc2c(c1)CC1(CC2)CNC=N1 (stereo not given) | – | – | – | – | –
14 | – | – | – | 51 nM | 99 nM | – | – | COc1cccc2c1CC1(CC2)CNC=N1 (stereo not given) | – | – | – | – | –
15 | 57000 nM | 2300 nM | 131 mmHg | 12 nM | 152 nM | 2500 nM | 4.6 µg/kg | Fc1cccc2c1CC1(CC2)CN=CN1 (stereo not given) | 99 | 75 | 1 | 0.6 | –
16 | – | – | – | 12 nM | 159 nM | – | – | COc1cccc2c1CCC1(CNC=N1)C2 (stereo not given) | – | – | – | – | –
17 | – | 5500 nM | 116 mmHg | – | – | – | 6.3 µg/kg | Clc1ccc2c(c1)CC1(CC2)CN=CN1 (stereo not given) | 72 | 0 | 5.8 | 2.6 | 1.15

Row | Structure (SMILES) | EC50 [1] | EC50 [2] | Max [5] | Ki [6] | Ki [7] | Ki [8] | C20 [10] | Emax [3] | Emax [4] | Ratio [9] | Ratio [11] | Ratio [12]
18 | FC(F)(F)c1ccc(Cl)c(NC2=NCCN2)c1 | 4700 nM | 5100 nM | 73 mmHg | 1560 nM | 179 nM | 65800 nM | 10 µg/kg | 81 | 22 | 2.2 | 33 | –
